The list is not random: actives were taken first. Their share in the collection is about 2.9%.
Calb FLC = C. albicans growth inhibition with fluconazole, primary screen, CaCi-2 strain, Alamar Blue fluorescence | C. albicans CaCi-2 (fluconazole-resistant clinical isolate) + fluconazole, 48 h | growth inhibition, % (no concentration beside the values) | 300,000 tested, 0.57% active;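 active = growth inhibition above about 58% in most replicates, limit read from the data, passing the limit was not always enough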;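 note: all wells also contain fluconazole at 8 µg/ml as a sub-toxic cotreatment; 0% = median of DMSO wells and 100% = median of geldanamycin control wells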
GalR3 antagonist = GalR3 antagonists in HEK293 cells, primary screen, cell-based, fluorescence readout; Galanin receptor type 3 (Homo sapiens), O60755; HEK293 GalR3-CNG cAMP membrane potential fluorescence; galR3 body fused to GalR1 C-terminus; inhibition, % at 3 µM; 360,000 tested, 0.44% active; AID 651719, 2012;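 active = inhibition above the screen-wide average plus 3 SD, cut at about 13% in these data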;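 note: forskolin and galanin both at EC90 stimulate the cells; cAMP rise reported by CNG channel membrane potential dye signal; 0% = forskolin plus galanin with DMSO and 100% = forskolin alone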
Target sequence (O60755 1-299 limits assumed): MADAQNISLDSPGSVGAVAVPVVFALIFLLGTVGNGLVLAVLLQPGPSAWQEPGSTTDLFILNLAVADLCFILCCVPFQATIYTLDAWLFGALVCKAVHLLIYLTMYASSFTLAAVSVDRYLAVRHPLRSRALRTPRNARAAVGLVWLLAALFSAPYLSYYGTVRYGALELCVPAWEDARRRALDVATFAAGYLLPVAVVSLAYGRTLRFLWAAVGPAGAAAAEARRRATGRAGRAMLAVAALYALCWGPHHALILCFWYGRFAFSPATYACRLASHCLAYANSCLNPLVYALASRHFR
Efflux pump inh = inhibitors of Candida efflux pumps in yeast, primary screen, S. cerevisiae, Nile Red, multiplex | S. cerevisiae Candida pump triplex | inhibition, % at 10 µM | 330,000 tested, 0.44% active | AID 485275, 2010;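 active = plate passing quality check with inhibition over a set limit, or well fluorescence over plate mean plus 4 SD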;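 note: Nile Red retained in pooled yeast measured as flow cytometry median fluorescence; 0% = buffer negative control and 100% = Enniatin B positive control; higher means more Nile Red kept so more efflux inhibition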
MC4R antag cAMP = MC4R antagonists of cAMP signaling, primary screen, cell-based, TR-FRET, antagonist arm of biased-ligand search; 360,000 tested, 0.48% active; Melanocortin receptor 4 (Homo sapiens), P32245; inhibition, % at 6.5 µM; MC4R-expressing cells, MTII-stimulated cAMP, LANCE TR-FRET;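 active = inhibition above its plate's cutoff, the mean of tested wells on that plate plus 3 SD, cut at about 29% in these data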;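 note: 0% = Melanotan II alone and 100% = Melanotan II plus saturating MCL0020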
Target sequence (P32245 whole entry, looked up): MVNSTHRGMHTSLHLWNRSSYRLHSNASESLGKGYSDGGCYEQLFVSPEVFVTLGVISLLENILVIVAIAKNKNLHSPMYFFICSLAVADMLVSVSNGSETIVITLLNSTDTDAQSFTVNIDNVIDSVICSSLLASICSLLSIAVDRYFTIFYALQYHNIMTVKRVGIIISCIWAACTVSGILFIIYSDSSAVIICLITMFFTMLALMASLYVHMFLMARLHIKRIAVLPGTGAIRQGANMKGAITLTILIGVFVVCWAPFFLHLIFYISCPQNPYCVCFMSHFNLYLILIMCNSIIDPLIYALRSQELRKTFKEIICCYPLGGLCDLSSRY
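Material: human MC4R-expressing U2OS cells. Probe or stimulus: Melanotan II challenge. Dosing: 6.5 µM single dose. Times: 30-min compound, 1-h challenge, 1-h detection, room temperature. Technique: TR-FRET with Eu-cAMP and labeled anti-cAMP, 671 nm. Replication: singlicate.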
MC4R ag barr = MC4R agonists recruiting beta-arrestin, primary screen, cell-based, luminescence, agonist arm of biased-ligand search; 360,000 tested, 0.98% active; U2OS MC4R beta-arrestin complementation; percent of melanotan II response, DMSO zero; AID 540308, 2011; Melanocortin receptor 4 (Homo sapiens), P32245; activation, % at 8.9 µM;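 active = activation above a per-plate cutoff, the mean activation of sample wells on that plate plus 3 SD, cut at about 8% in these data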
H9c2 TAG inh = inhibitors of triacylglycerol accumulation, primary screen, cell-based, uHTS, fluorescence, H9c2; H9c2 cells, Nile Red lipid (TAG) fluorescence; cells loaded with 200 µM oleic acid; inhibition, % at 12.5 µM; 230,000 tested, 0.66% active;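 active = pattern-corrected inhibition of lipid staining of at least 50% with the nuclear-stain viability signal not falling by more than 50%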;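 note: 0% = DMSO wells and 100% = triacsin C control wells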
The depositor's hits bear a star; / = no result given.

SMILES	Calb FLC	GalR3 antagonist	Efflux pump inh	MC4R antag cAMP	MC4R ag barr	H9c2 TAG inh
O=C(COC(=O)c1cccnc1Nc1ccccc1F)NCCN1C(=O)CSC1=O	24	-1	0	4	-1	/
CC(C)NC(=O)c1csc(COCCO)n1	/	-2	/	-7	-1	-30
CCCn1c(=N)n(CC(=O)c2ccc([N+](=O)[O-])cc2)c2ccccc21	99*	1	0	24	-1	1
O=C(CSc1nc2ccccc2n1S(=O)(=O)c1cccc([N+](=O)[O-])c1)NCCc1ccccc1	-8	-2	0	3	9.4*	/
CC(=O)Oc1ccc(C(c2ccc(OC(C)=O)cc2)c2ccccn2)cc1	-6	/	0	-31	75*	-15
Cc1cccc(Oc2cnn(C(C)(C)C)c(=O)c2Cl)c1	-9	-5	0	6	8.8*	-38
Cc1cccc(C)c1NC(=O)C1(C)CSCC(=O)N1C1CCN(Cc2ccccc2)CC1 (configuration not stated)	/	-8	/	/	/	/
NC(=O)COc1ccc2oc(=O)cc(-c3cc4ccccc4o3)c2c1	16	-7	0	-6	-2	/
NC(=O)NOCc1ccc(Cl)cc1Cl	-7	8	0	-3	-1	4
Cc1cccc(S(=O)(=O)NC(=O)C2(C)CCN2C(=O)Cc2ccccc2)c1 (configuration not stated)	/	-5	/	6	2	4
COc1ccc(CN2C(=O)CN(S(C)(=O)=O)CC2(C)C(=O)Nc2c(C)cccc2C)cc1 (configuration not stated)	/	-2	/	/	/	/
O=C(CN1CCN(c2ccc(O)cc2)CC1)NC(c1ccccc1)c1ccccc1	114*	-5	0	5	0	/
C/C(N)=C(/C#N)C(=O)COc1ncnc2ccccc12	13	-4	0	-3	-2	7
Cc1ccc(N/N=C/c2ccc3c(c2)OCCO3)cc1Cl	102*	-1	0	28	1	/
Cc1cc(Cl)ccc1OCc1nnc(-c2ccccc2C)o1	/	-2	/	2	2	-8
CC(=O)NC(c1ccc(C)cc1)c1cc(Cl)c2cccnc2c1O (configuration not stated)	-3	-11	0	3	-1	50*
CCn1c(N2CCN(S(=O)(=O)c3ccc(OC)cc3)CC2)nc2ccccc21	-6	-10	0	1	-1	/
CCOCC(=O)Nc1cc(C(=O)Nc2ccccc2)ccc1Cl	-11	-2	0	12	0	/
COc1ccc(OC)c(NC(=O)C2(C)CCN2Cc2ccc(SC)cc2)c1 (configuration not stated)	/	-8	/	8	1	-6
COC(=O)C1=CN(c2ccc(F)cc2)C(N)=C(C#N)C1c1cccc(OC)c1OC (configuration not stated)	/	-5	/	/	/	/
Cn1ncc2c(O/N=C(\N)c3ccc(C(F)(F)F)cc3)ncnc21	24	0	0	3	8	86*
COc1ccc(NC(=O)N(C)[C@H]2C[C@H]3c4[nH]c5ccc(-c6cccc(C)c6)cc5c4CCN3C[C@H]2[C@H](C)O)cc1	/	/	/	-4	1	46
O=C(COc1ccccc1)NNC(=S)NC(=O)c1ccc(Cl)cc1Cl	105*	/	0	/	/	/
O=C(NC(=S)NCc1ccccc1)c1ccccc1F	1	-1	0	-8	-1	/
O=C1CCC/C(=N/Nc2ccc(Cl)cc2)C1	106*	-4	0	-3	-2	10
SMILES	Calb FLC	GalR3 antagonist	Efflux pump inh	MC4R antag cAMP	MC4R ag barr	H9c2 TAG inh
CCCNC(=O)c1ccc2c(=O)c(O)c(-c3cccc(Br)c3)[nH]c2c1	114*	-1	0	4	-1	-10
O=Nc1ccccn1	/	-6	/	/	/	/
CS(=O)(=O)c1nc(-c2ccccc2)cc(C(F)(F)F)n1	62	23*	0	16	-3	13
CC(=O)Oc1c(-c2ccc(Br)o2)oc2ccccc2c1=O	85*	-6	0	9	-2	/
Nc1nc(-c2ccccc2)cc(N2CCCCC2)n1	-24	0	0	-23	-3	76*
O=C(NCc1cccc(CNC(=O)C(=O)NCc2ccco2)c1)C(=O)NCc1ccco1	9	1	0	-1	9.6*	/
CC1CCN(S(=O)(=O)c2ccc(Cl)cc2Br)CC1	4	-2	0	6	2	-19
Cc1cccc(NC(=O)/C(=C\c2ccc([N+](=O)[O-])o2)NC(=O)c2ccc(Cl)cc2)c1	/	-2	0	11	2	/
Cc1ccc2nc(C(C)(C)C)c(Cc3ccccc3C(F)(F)F)n2c1	/	-3	/	/	/	/
CC1(C)C(O)=C(c2nc3ccccc3[nH]2)C(=N)N1c1ccccc1	100*	-3	0	-6	1	0
O=C1Nc2ccccc2-c2nnnn2C1N1CCC(Cc2ccccc2)CC1 (configuration not stated)	/	-6	/	/	/	/
Cc1cccc(-c2nnn3c2nc(NCCc2ccc(S(N)(=O)=O)cc2)c2ccccc23)c1	2	-4	0	-41	2	/
Cc1ccccc1C(=O)O/N=C/c1c(N2CCOCC2)n(C)c2ccccc12	107*	-1	0	4	-1	/
COc1cccc2sc(Nc3nnc(-c4ccc(F)cc4)o3)nc12	117*	4	0	0	0	11
CC(C)C1C(C#N)=C(N)Oc2n[nH]c(-c3ccc4ccccc4c3)c21 (configuration not stated)	6	-10	0	-14	9.4*	/
C#CC(=O)N(c1cccc(OC)c1)C(C(=O)NC1CCCC1)c1cccs1 (configuration not stated)	7	-7	0	35*	8	/
O=C(NNC(=O)c1ccccc1O)c1ccc(-c2ccc([N+](=O)[O-])cc2)o1	91*	-3	0	0	-4	-1
CCN(CC)CCN=c1c(C)nc(C#N)c(N)n1O	/	3	/	8	0	1
C=CC[C@H](CC(=O)N(CCO)Cc1ccccc1)C(=O)N[C@H](COC(=O)[C@@H](CC=C)Cc1ccc(F)cc1)Cc1c[nH]c2ccccc12	/	-2	0	23	0	26

High-throughput results deposited in PubChem BioAssay by several laboratories.
